# In ChEMBL document CHEMBL1145384, “Novel C-6 fluorinated acyclic side chain pyrimidine derivatives: synthesis, (1)H and (13)C NMR conformational studies, and antiviral and cytostatic evaluations” (J Med Chem, 2007):
# Assays:
# Human betaherpesvirus 5 [1] = test: Antiviral activity against human cytomegalovirus AD169 in HEL cells assessed as reduction of plaque formation after 7 days; assay type: functional, organism-based; settings: Human betaherpesvirus 5, AD169, HEL, 168 h
# In short: (§1)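 Confluent HEL fibroblasts infected with HCMV (Davis or AD-169) at 100 PFU per well; after 2 h adsorption, residual virus removed and medium with serial compound concentrations added (duplicate wells). Incubated 7 days; EC50 taken as concentration reducing plaque formation by 50%.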
# Human betaherpesvirus 5 [2] = test: Antiviral activity against human cytomegalovirus Davis in HEL cells assessed as reduction of plaque formation after 7days; assay type: functional, organism-based; settings: Human betaherpesvirus 5, Davis, 168 h; in short: as §1
# Human alphaherpesvirus 3 [3] = test: Antiviral activity against thymidine kinase expressing Varicella-Zoster virus OKA assessed as reduction of plaque formation; assay type: functional, organism-based; settings: Human alphaherpesvirus 3, OKA
# Human alphaherpesvirus 3 [4] = test: Antiviral activity against thymidine kinase deficient Varicella-Zoster virus 07/1 assessed as reduction of plaque formation; assay type: functional, organism-based; settings: Human alphaherpesvirus 3, 07/1
# In short: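 Plaque reduction assay in HEL cells against TK+ (OKA) and TK- (07/1) VZV strains; virus input 100 PFU; EC50 as concentration giving 50% plaque reduction.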
# [5] = Cytotoxicity against HEL cells assessed as cell morphology after 7 days; assay type: cell-based; settings: human
# In short: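 Uninfected confluent HEL cultures exposed to compounds; MCC recorded as lowest concentration producing a microscopically detectable alteration of normal cell morphology at day 7.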
# [6] = Cytotoxicity against HEL cells assessed as cell growth after 7 days; assay type: cell-based; settings: human
# Human respirovirus 3 = test: Antiviral activity against parainfluenza 3 virus in Vero cells assessed as reduction of virus plaque formation after 7 days; assay type: functional, organism-based; settings: Human respirovirus 3, Vero, 168 h
# [7] = system: Mammalian orthoreovirus 1; test: Antiviral activity against reovirus1 virus in Vero cells assessed as reduction of virus plaque formation after 7 days; assay type: functional, organism-based; settings: Mammalian orthoreovirus 1, Vero, 168 h
# Sindbis virus = test: Antiviral activity against sindbis virus in Vero cells assessed as reduction of virus plaque formation after 7 days; assay type: functional, organism-based; settings: 168 h
# Punta Toro virus = test: Antiviral activity against Punta Toro virus in Vero cells assessed as reduction of virus plaque formation after 7 days; assay type: functional, organism-based; settings: 168 h
# Coxsackievirus B4 = test: Antiviral activity against coxsackie B4 virus in HeLa cells assessed as reduction of virus plaque formation after 7 days; assay type: functional, organism-based; settings: Enterovirus B, 168 h
# HEp-2 = test: Growth inhibition of Hep2 cells after 72 hrs by MTT assay; assay type: functional, cell-based; settings: Homo sapiens, HEp-2, 72 h
# In short: (§2)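 Tumor lines grown as monolayers in DMEM with 10% FBS, 2 mM L-glutamine and penicillin. Freshly diluted compounds added, solvent tested at matching concentrations; after 72 h growth measured by MTT. IC50 obtained by linear regression of concentrations bracketing 50% growth; mean of three separate experiments.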
# HeLa = test: Growth inhibition of HeLa cells after 72 hrs by MTT assay; assay type: functional, cell-based; settings: Homo sapiens; in short: as §2
# MIA PaCa-2 = test: Growth inhibition of MiaPaCa2 cells after 72 hrs by MTT assay; assay type: functional, cell-based; settings: Homo sapiens, MIA PaCa-2, 72 h; in short: as §2
# SW-620 = test: Growth inhibition of SW620 cells after 72 hrs by MTT assay; assay type: functional, cell-based; settings: Homo sapiens, SW-620, 72 h; in short: as §2
# MCF7 = test: Growth inhibition of MCF7 cells after 72 hrs by MTT assay; assay type: functional, cell-based; settings: Homo sapiens, MCF7, 72 h; in short: as §2
# L1210 = test: Growth inhibition of mouse L1210 cells after 72 hrs by MTT assay; assay type: functional, cell-based; settings: L1210, 72 h
# [8] = Growth inhibition of human Molt4/C8 cells after 72 hrs by MTT assay; assay type: functional, cell-based; settings: MOLT-4, 72 h
# CCRF-CEM = test: Growth inhibition of human CEM cells after 72 hrs by MTT assay; assay type: functional, cell-based
Compound,EC50 (Human betaherpesvirus 5 [1]) [µM],EC50 (Human betaherpesvirus 5 [2]) [µM],EC50 (Human alphaherpesvirus 3 [3]) [µM],EC50 (Human alphaherpesvirus 3 [4]) [µM],MCC at 168 h [5] [µM],CC50 at 168 h [6] [µM],EC50 (Human respirovirus 3) [µM],EC50 [7] [µM],EC50 (Sindbis virus) [µM],EC50 (Punta Toro virus) [µM],EC50 (Coxsackievirus B4) [µM],IC50 (HEp-2) [µM],IC50 (HeLa) [µM],IC50 (MIA PaCa-2) [µM],IC50 (SW-620) [µM],IC50 (MCF7) [µM],IC50 (L1210) [µM],IC50 [8] [µM],IC50 (CCRF-CEM) [µM]
COc1cc(/C=C(\C)c2ccc(F)cc2)nc(OC)n1,> 20,> 20,> 20,> 20,100,88,> 40,> 40,> 40,40,> 40,20,17,> 100,56,16,> 200,> 200,74
COc1cc(/C=C(\O)C(F)(F)C(F)(F)F)nc(OC)n1,> 100,> 100,> 100,> 100,> 100,≥ 60,> 100,> 100,> 100,> 100,> 100,55.4,26.3,≥ 100,45,76,80,43,9.7
COc1cc(/C=C(/O)C(F)(F)F)nc(OC)n1,> 80,> 100,> 100,> 100,> 100,> 100,> 100,> 100,> 100,> 100,> 200,> 200,> 200,> 200,> 200,> 200,> 200,80,> 200
COc1nc(C)c(-c2ccccc2)c(OC)n1,> 20,> 20,> 20,> 20,100,34,> 40,> 40,> 40,40,> 40,> 100,90,> 100,> 100,> 100,77,70,43
COc1nc(OC)c(Br)c(C(Br)Br)n1,> 20,> 20,8.8,10.5,100,1.7,40,> 40,40,> 40,> 40,2,1,2,0.4,6,8.8,8.5,7.1
COc1nc(CC(C)(O)c2ccc(F)cc2)c(C)c(OC)n1 (stereo unspecified),45,20,80,45,> 100,> 100,> 200,> 200,> 200,> 200,> 40,43,35,65,≥ 100,38,195,144,136
COc1nc(C)c(Br)c(OC)n1,> 100,> 100,> 100,88,≥ 100,18,> 200,> 200,> 200,> 200,> 200,> 100,> 100,> 100,> 100,> 100,> 200,> 200,> 200
O=c1[nH]c(=O)n([C@H]2C[C@H](O)[C@@H](CO)O2)cc1/C=C/Br [BRIVUDINE],–,–,0.014,168,≥ 1200,408,> 250,> 250,> 250,> 250,> 250,–,–,–,–,–,–,–,–
COc1cc(CC(C)(O)c2ccc(F)cc2)nc(OC)n1 (stereo unspecified),> 100,59,> 100,> 100,> 100,> 100,120,200,> 200,120,40,> 100,> 100,> 100,> 100,> 100,> 200,> 200,> 200
Nc1nc2c(ncn2COC(CO)CO)c(=O)[nH]1 [GANCICLOVIR],4.8,1.3,–,–,> 1580,172,–,–,–,–,–,–,–,–,–,–,–,–,–
COc1cc(CC(C)(CF)OC(C)=O)nc(OC)n1 (stereo unspecified),> 14.7,> 14.7,8.1,7.4,73.5,50,> 29,> 29,> 29,> 29,> 147,17.7,11.7,39,30,18,21.7,47.8,20.6
COc1cc(/C=C(/O)c2ccc(F)cc2)nc(OC)n1,> 100,38,> 100,> 20,> 100,> 100,> 200,> 200,200,> 200,24,> 100,> 100,> 100,≥ 100,≥ 100,> 200,> 200,192
CC(=O)OC(C)(Cc1cc(O)nc(O)n1)Cc1ccccc1F (stereo unspecified),> 100,> 100,> 100,> 100,> 100,> 100,> 124,> 124,> 124,> 124,> 200,> 200,> 200,> 200,> 200,> 200,> 200,> 200,> 200
Nc1nc2c(ncn2COCCO)c(=O)[nH]1 [ACYCLOVIR],–,–,–,–,> 1780,649,–,–,–,–,–,–,–,–,–,–,–,–,–
COc1cc(CC(C)(O)Cc2ccccc2F)nc(OC)n1 (stereo unspecified),> 100,> 100,> 100,> 100,≥ 100,> 100,> 130,> 130,> 130,> 130,> 200,> 200,> 200,> 200,> 200,> 200,> 200,79,156
CC(O)(Cc1cc(O)nc(O)n1)C(F)(F)F (stereo unspecified),> 100,> 100,> 100,> 100,> 100,> 100,> 200,> 200,> 200,> 200,> 200,> 100,> 100,> 100,> 100,> 100,> 500,> 500,> 500
Nc1ccn(C[C@@H](CO)OCP(=O)(O)O)c(=O)n1 [CIDOFOVIR],0.41,0.41,–,–,≥ 1270,51,–,–,–,–,–,–,–,–,–,–,–,–,–
NC(=O)c1ncn([C@@H]2O[C@H](CO)[C@@H](O)[C@H]2O)n1 [RIBAVIRIN],–,–,–,–,–,–,150,250,50,150,150,–,–,–,–,–,–,–,–
Nc1ncnc2c1ncn2C[C@H](O)CO [(S)-DHPA],–,–,–,–,–,–,> 250,> 250,> 250,> 250,> 250,–,–,–,–,–,–,–,–
